Compound activity deposited in PubChem BioAssay by several laboratories.
T cell HTS = modulates CD8 T cell binding to vesicles; 2C CD8+ T cell-vesicle binding, flow cytometry; stronger effect = lower value; response (vesicle binding), % at 7 µM; actives 0.068% (n = 330,000);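 active means response, share of CD8 T cells binding vesicles, and their 90th percentile fluorescence all below set limits, cut at about 80% in these data, passing the limit was not always enough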;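 further: values below 100% mean blocked vesicle binding to the CD8+ T cells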
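material = purified 2C TCR transgenic mouse naive CD8+ T cells | controls = Unloaded micro-vesicles (low), QL9 vesicles with 0.7% DMSO (high) | detection = cytometric PE anti-B7-1 and Alexa647 anti-CD8 signals after 1% paraformaldehyde fixation | incubation = binding step 1.5 h, 37 °C, antibody labelling 20 min, ice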
pCIP destab = lowers stability of the mouse p/CIP coactivator protein; Q05BA5; F442A p/CIP-EGFP cells, EGFP fluorescence, 16 h; decrease of EGFP signal, % at 10 µM; actives 0.01% (n = 290,000);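 active means EGFP signal decrease of at least 30% at 10 µM or well 3 SD below plate mean, unless failing retest; inactive means the rest, including hits failing retest or dose response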
GPR7 antagonist = blocks human GPR7 receptor signaling. actives 1.1% (n = 290,000). P48145. inhibition, % at 4.4 µM. GPR7-expressing cells, fluorescence antagonist assay; in the data active means inhibition above about 16%, passing the limit was not always enough;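 further: cells stimulated with the agonist NPW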
CHT PAM = human CHT allosteric activation | B-score at 10 µM | actives 0.49% (n = 310,000) | CHT-expressing cells, membrane potential dye, choline EC20; stronger effect = higher value; LV-AA mutant CHT in HEK293 cells;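 active means initial fluorescence not abnormally high and integrated response B-score, plate-corrected, over 3 SD above library mean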
Target sequence (Q9GZV3 whole entry, looked up): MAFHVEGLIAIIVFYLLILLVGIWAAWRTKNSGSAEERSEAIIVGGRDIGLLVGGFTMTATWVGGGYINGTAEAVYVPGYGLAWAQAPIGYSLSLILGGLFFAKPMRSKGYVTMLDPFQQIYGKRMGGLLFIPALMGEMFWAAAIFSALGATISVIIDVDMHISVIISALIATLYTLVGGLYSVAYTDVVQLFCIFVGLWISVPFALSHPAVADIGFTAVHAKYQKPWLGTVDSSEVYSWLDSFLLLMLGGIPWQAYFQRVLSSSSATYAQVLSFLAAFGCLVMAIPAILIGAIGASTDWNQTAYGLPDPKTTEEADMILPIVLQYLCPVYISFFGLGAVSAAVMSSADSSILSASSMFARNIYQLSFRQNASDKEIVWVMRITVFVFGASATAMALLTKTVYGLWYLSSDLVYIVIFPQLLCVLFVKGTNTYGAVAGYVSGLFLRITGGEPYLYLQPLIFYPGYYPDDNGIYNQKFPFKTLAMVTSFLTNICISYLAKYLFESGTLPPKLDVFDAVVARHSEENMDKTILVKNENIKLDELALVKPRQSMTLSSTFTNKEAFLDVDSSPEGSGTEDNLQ
CHT block = inhibitors of human choline transporter CHT; B-score at 10 µM; CHT-expressing cells, membrane potential dye, choline response; stronger effect = lower value; AID 488975; actives 0.86% (n = 310,000);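 active means B-score over 3 SD under the library average, and starting fluorescence ratio not unusually high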;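 further: choline stimulus applied at its EC90 after an EC20 pre-addition; B-score computed on integrated fluorescence ratio after choline addition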
DSG3 Ab inh = blocks pemphigus antibody binding to human desmoglein-3; P32926; DSG3-coupled beads, scFv-anti-DSG3-GFP binding, flow cytometry; stronger effect = lower value; binding (percent of control), % at 10 µM; actives 0.48% (n = 310,000);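 active means binding more than 3 SD below its plate's average and above zero; inconclusive means below that plate limit but binding exactly zero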;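 further: hits lower antibody fragment binding to DSG3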
CHT block conf = human CHT inhibition, confirmatory screen; shares compounds with CHT block; CHT-expressing cells, choline membrane potential dye; LV-to-AA substituted CHT, HEK293 cells; CHT activity remaining % of control (stronger effect = lower value), % at 10 µM; actives 70% (n = 2,400);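 active means choline transporter activity left, mean of duplicates at 10 µM, below buffer-only control mean minus 3 SD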;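 further: depolarization triggered by choline at its EC90 following an EC20 pre-addition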
HEK293 MPD ctr = CHT inhibitor counter-screen hit in parental HEK293 cells. shares compounds with CHT block. membrane potential dye, choline response; active = decrease or increase beyond buffer ±3SD. membrane potential ratio readout (active if shifted either direction beyond buffer ±3SD; no single direction) at 10 µM. actives 4% (n = 2,400). AID 493222;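 further: parental cells lack the transporter so any hit is non-specific; ratio is peak minus trough fluorescence over baseline after EC90 choline challenge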
Hits are given with their value; 0 = inactive; ? = inconclusive; - = no result given. An excerpt weighted towards active compounds, which were near 2.3% of everything screened.

SMILES | T cell HTS | pCIP destab | GPR7 antagonist | CHT PAM | CHT block | DSG3 Ab inh | CHT block conf | HEK293 MPD ctr
c1ccc(CCNc2c3c(nc4ncnn24)CCC3)cc1 | 0 | 0 | 0 | 0 | -7.1 | 0 | 44% | 0
O=C(Cn1nc(C(F)(F)F)cc1C1CC1)NCc1ccccc1F | 0 | 0 | 0 | 0 | -5.8 | 0 | 65% | 0
N#CC(=C=[N-])c1nc2ccccc2nc1-[n+]1cccc(NC(=O)c2ccccc2)c1 | 0 | 0 | 0 | 0 | 0 | 0 | - | -
Cc1nc(N2CCN(C)CC2)c2sc(=S)n(-c3ccccc3)c2n1 | 0 | 0 | 0 | 0 | 0 | 0 | - | -
COc1ncnc2c1ncn2CCCN1CCN(Cc2ccc(C)cc2)CC1 | - | - | - | - | - | 0 | - | -
Cn1nc(C(=O)NCCCN2CCCCC2)c2c1-c1ccccc1SC2 | 0 | 0 | 0 | 0 | -5.5 | 0 | 37% | 0
Cc1cccc(-c2cc3nc(C)c(C)c(NCCCn4ccnc4)n3n2)c1 | 0 | 0 | 0 | 0 | 0 | 0 | - | -
COCCn1c(SCC(=O)Nc2ccc(NC(C)=O)cc2)nc2ccccc2c1=O | 0 | 0 | 0 | 0 | 0 | ? | - | -
O=[N+]([O-])c1cc([N+](=O)[O-])c2c(=Nc3ccccc3)n(-c3ccccc3)n(O)c2c1 | 0 | 0 | 0 | 0 | -6.22 | 0 | 60.8% | 0
COc1ccc(Nc2nc(C)c(-c3ccccc3)s2)cc1 | 0 | 0 | 0 | 0 | -8.5 | 0 | 0 | 0
Cc1nc(SCC(=O)NC(=O)NCc2ccccc2)nc(C)c1C | 0 | 0 | 0 | 0 | -6.16 | 0 | 68.6% | 0
O=C(NC(=S)N1CC=CCC1)c1ccccc1 | - | - | - | - | - | 0 | - | -
Cc1nnc(SC(C)C(=O)Nc2sc3c(c2C#N)CCCC3)[nH]c1=O (centres undefined) | 0 | 0 | 0 | 0 | -5.2 | 0 | 65% | 0
CC1CCCCC1NC(=O)c1cccc(S(=O)(=O)N2CCN(C)CC2)c1 (centres undefined) | 0 | - | - | 0 | -12 | 0 | 2.1% | 0
CCCCCC(=O)N1C[C@@H](O)[C@H](n2cc(COC(=O)c3ccccc3)nn2)C[C@@H]1c1ccc(Cl)cc1 | - | - | - | - | - | 0 | - | -
Cn1c(SCc2nc(-c3cccs3)no2)nnc1C1CCCCC1 | 0 | 0 | 0 | 0 | -7.23 | 0 | 0 | 0
Cc1nnc(SCc2nnc(-c3cccs3)o2)n1C | 0 | 0 | 0 | 0 | -7.02 | 0 | 0 | 0
COCCn1c(SCC(=O)N2CCCc3ccccc32)nc2ccccc2c1=O | 0 | 0 | 0 | 0 | -5.2 | 0 | 0 | 0
CCN(C[C@H]1N[C@@](CC)(C(=O)OC)[C@H]2C(=O)N(Cc3ccccc3)C(=O)[C@@H]12)C(=O)c1ccc(C(C)(C)C)cc1 | 0 | - | - | - | - | 0 | - | -
CC1C(=O)N(Cc2cn(CC3CCCCC3)nn2)CCS(=O)(=O)N1Cc1ccc(-c2ccccc2)cc1 (centres undefined) | - | - | - | - | - | 0 | - | -
O=C(NC1(C(F)(F)F)NC(=O)N(Cc2ccccc2)C1=O)c1cccs1 (centres undefined) | 0 | - | 0 | 0 | 0 | 0 | - | -
O=C(CCCSc1nc2ccccc2s1)NC1=NCCS1 | 0 | 0 | 0 | 0 | -15 | 0 | 4.3% | 0
S=C(NCc1ccc(Cl)cc1)NCc1ccccn1 | 0 | 0 | 0 | 0 | 0 | 0 | - | -
O=C(CSCc1nc2ccccc2[nH]1)N1CCN(c2ccc(F)cc2)CC1 | 0 | 0 | 0 | 0 | -5 | 0 | 0 | 0
CCOCCCN(C)C1CCN(C(=O)c2oc3ccccc3c2NC(=O)c2ccc(F)cc2)CC1 | 0 | 0 | 0 | 0 | -9 | 0 | 21% | 0
SMILES | T cell HTS | pCIP destab | GPR7 antagonist | CHT PAM | CHT block | DSG3 Ab inh | CHT block conf | HEK293 MPD ctr
CSc1ccc(C(=O)C2CCCN(C(=O)c3nonc3C)C2)cc1 (centres undefined) | 0 | 0 | 0 | 0 | -5.7 | 0 | 60% | 0
Cc1cc(C)c2c(n1)nn1c(NCCCn3ccnc3)cc(C)nc21 | - | 0 | - | - | - | - | - | -
CCc1nnc(NS(=O)(=O)c2ccc(NC(=O)c3cccc4ccccc34)cc2)s1 | 0 | 0 | 0 | 0 | 0 | 0 | - | -
CC(C)CN(C(=O)COC(=O)c1cc2ccccc2cc1O)c1c(N)n(Cc2ccccc2)c(=O)[nH]c1=O | - | - | - | - | - | 0 | - | -
CCc1nnc(NS(=O)(=O)c2ccc(NC(=O)COc3ccc4ccccc4c3)cc2)s1 | 0 | 0 | 0 | 0 | -5.8 | 0 | 0 | 0
CSc1ccc(/C=C/C(=O)OCC(=O)NC2CCCCCC2)cc1 | - | - | - | - | - | 0 | - | -
CCCCc1nc(NCCO)c(C#N)c2c1CCCC2 | 0 | 0 | 0 | 0 | -5.91 | 0 | 0 | 0
COc1ccc(C(=O)CSc2nnc(-c3ccco3)n2C)cc1 | 0 | 0 | 0 | 0 | -5.4 | 0 | 0 | 0
COc1ccc(CNc2ncc(-c3ccccc3)n2C)cc1 | 0 | 0 | 0 | 0 | -5.5 | 0 | 57% | 0
CN(C(=O)COC(=O)c1cccc(S(=O)(=O)N2CCOCC2)c1)C1CCS(=O)(=O)C1 (centres undefined) | 0 | - | - | 0 | 0 | 0 | - | -
O=C(NCc1ccccc1)c1sc(=S)n2c1[nH]c(=O)c1ccccc12 | 0 | 0 | 0 | 0 | -6.69 | 0 | 63.4% | 0
CCOC(=O)c1ccc2c(c1)[nH]c(=S)n2CC | 0 | 0 | 0 | 0 | -5.1 | 0 | 56% | 0
CCCN1CCN(CCCNC(=O)c2ccc3c(c2)NC(=O)c2ccccc2S3)CC1 | 0 | 0 | 0 | 0 | 0 | - | - | -
CCCCSc1nc(C)cc(C)c1S(=O)(=O)c1ccccc1C | 0 | 0 | 0 | 0 | -7.57 | 0 | 0 | 0
Fc1ccccc1COc1ccc(Br)cc1CNCc1ccncc1 | 0 | 0 | 0 | 0 | -5.48 | 0 | 70.1% | 0
Brc1ccc(C2=Nc3ccccc3C(c3ccncc3)=NN2)cc1 | 0 | 0 | 0 | 0 | -11 | 0 | 0 | 0
CCN1CCN(CCCNC(=O)c2ccc(/C=C3/Sc4ccccc4N(Cc4ccccc4F)C3=O)cc2)CC1 | 0 | 0 | 0 | 0 | 0 | 0 | - | -
COc1ccc(Cl)cc1NC(=O)C[n+]1cccc(C)c1 | 0 | 0 | 0 | 0 | -8.1 | 0 | 40% | 0
N#Cc1ccsc1NC(=O)c1cccc([N+](=O)[O-])c1 | 0 | 0 | 0 | 0 | 0 | 0 | - | -
Cc1ccc(C)c(OCC(=O)Nc2ccc(S(=O)(=O)Nc3ccccn3)cc2)c1C | 0 | 0 | 0 | 0 | -7.2 | 0 | 59.2% | 0
CC1C(c2ccccc2)OCCN1C(=S)Nc1ccc(S(=O)(=O)N2CCCCC2)cc1 (centres undefined) | - | - | - | - | - | 0 | - | -
COc1ccc(NC(=O)c2ccc3c(c2)S(=O)(=O)N=C2CCCCCN23)cc1S(N)(=O)=O | - | - | - | - | - | 0 | - | -
